Measurements from different studies.
Read-out: binding
KEAP1: Kelch-like ECH-associated protein 1 (KEAP1, Homo sapiens, UniProt Q14145)
NR4A1: Nuclear receptor subfamily 4immunitygroup A member 1 (NR4A1, Homo sapiens, UniProt P22736)
folP: Dihydropteroate synthase (folP, Bacteria, UniProt P0AC13)

Structure (SMILES)	target	test	Kd
OC[C@H]1OC(O)[C@H](O)[C@@H](O)[C@@H]1O (stereo partly drawn)	ATP-dependent RNA helicase DDX18 (Homo sapiens, UniProt Q9NVP1)	MST	77200 nM
C=CS(=O)(=O)c1ccc(Nc2nc(OCC3CCCCC3)c3nc[nH]c3n2)cc1	KEAP1	SPR	200 nM
O=C(O)/C=C/c1ccc(O)c(O)c1	KEAP1	SPR	4900 nM
N=C(N)NCCCC(=O)O	Alkaline phosphatase, tissue-nonspecific isozyme (ALPL, Homo sapiens, UniProt P05186)	ITC	2000 nM
COc1cccc2c(Nc3ccc4[nH]c(C(=O)N/N=C/c5ccc(SC)cc5)cc4c3)cc(C)nc12	NR4A1	ITC	2300 nM
CCOC(=O)C(C)c1n[nH]c2nc(N)[nH]c(=O)c2c1=O (stereo not drawn)	folP	SPR	199 nM
NC(=O)c1ncn([C@@H]2O[C@H](CO)[C@@H](O)[C@H]2O)n1	5'-AMP-activated protein kinase catalytic subunit alpha-1 (PRKAA1, Homo sapiens, UniProt Q13131)	SPR	6750 nM
CC(=O)OCc1nn(C)c2nc(N)[nH]c(=O)c2c1=O	folP	SPR	14.8 nM
CCCCCCCCC(=O)c1cc(O)c(O)c(O)c1	NR4A1	ITC	3700 nM
